Measurements as given in ChEMBL document CHEMBL1134562, “Fluorosulfonyl- and bis-(beta-chloroethyl)amino-phenylamino functionalized pyrazolo[4,3-e]1,2,4-triazolo[1,5-c]pyrimidine derivatives: irreversible antagonists at the human A3 adenosine receptor and molecular modeling studies” (J Med Chem, 2001).

Key:
[1] = target: T1, Adenosine receptor A3 (Homo sapiens) (UniProt P0DMS8); assay: Irreversible inhibition of […]-AB-MECA binding to human adenosine A3 receptor at 10 nM
T1 sequence (whole entry): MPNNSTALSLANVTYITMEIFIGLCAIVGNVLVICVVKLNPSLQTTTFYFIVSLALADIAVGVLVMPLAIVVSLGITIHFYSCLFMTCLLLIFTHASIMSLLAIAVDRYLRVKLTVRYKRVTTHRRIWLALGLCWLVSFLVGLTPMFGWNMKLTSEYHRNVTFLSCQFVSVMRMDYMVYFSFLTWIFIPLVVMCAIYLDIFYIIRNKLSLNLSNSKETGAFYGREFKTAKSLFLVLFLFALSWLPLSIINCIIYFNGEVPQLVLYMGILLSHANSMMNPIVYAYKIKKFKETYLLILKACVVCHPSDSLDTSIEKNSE
Outline: (§1)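 Membranes from CHO cells stably expressing human A3 receptor, preincubated 1 h at room temperature with compound (DMSO ≤1%), then washed 9 times by centrifugation/resuspension in 50 mM Tris, 10 mM Mg2+, 1 mM EDTA pH 7.4 with 0.02% CHAPS; adenosine deaminase 3 units/mL throughout.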

[2] = target: T1, Adenosine receptor A3 (Homo sapiens); assay: Irreversible inhibition of […]-AB-MECA binding to human adenosine A3 receptor at 100 nM; outline: as §1
[3] = target: T1, Adenosine receptor A3 (Homo sapiens); assay: Irreversible inhibition of […]-AB-MECA binding to human adenosine A3 receptor at 1 nM; outline: as §1

Work on `CCn1cc2c(nc(NC(=O)Nc3ccc(S(=O)(=O)F)cc3)n3nc(-c4ccco4)nc23)n1` yielded an inhibition [1] of 30%, an inhibition [2] of 65% and an inhibition [3] of 4.1%.

In the case of `CCn1cc2c(nc(NC(=O)Nc3ccc(N(CCCl)CCCl)cc3)n3nc(-c4ccco4)nc23)n1`, the inhibition [1] was 0%, the inhibition [2] was 18% and the inhibition [3] was 0%.

Compound `CCCn1cc2c(nc(NC(=O)Nc3ccc(N(CCCl)CCCl)cc3)n3nc(-c4ccco4)nc23)n1` has an inhibition [1] of 11%, an inhibition [2] of 16% and an inhibition [3] of 7.8%.

With `CCCCn1cc2c(nc(NC(=O)Nc3ccc(N(CCCl)CCCl)cc3)n3nc(-c4ccco4)nc23)n1` the inhibition [1] was 7%, the inhibition [2] was 9% and the inhibition [3] was 0%.

Compound `CCCCn1cc2c(nc(NC(=O)Nc3ccc(S(=O)(=O)F)cc3)n3nc(-c4ccco4)nc23)n1` has an inhibition [1] of 40%, an inhibition [2] of 73% and an inhibition [3] of 31%.

Compound `CCCn1cc2c(nc(NC(=O)Nc3ccc(S(=O)(=O)F)cc3)n3nc(-c4ccco4)nc23)n1` has an inhibition [1] of 70%, an inhibition [2] of 79% and an inhibition [3] of 47%.

For `Cn1cc2c(nc(NC(=O)Nc3ccc(N(CCCl)CCCl)cc3)n3nc(-c4ccco4)nc23)n1`, the inhibition [1] was 11%, the inhibition [2] was 22% and the inhibition [3] was 0%.
